In ChEMBL document CHEMBL1131159, “Bis-cationic heteroaromatics as macrofilaricides: synthesis of bis-amidine and bis-guanylhydrazone derivatives of substituted imidazo[1,2-a]pyridines” (1998):
Several values for one entry are separate records, joined by “and”; a condition that tells them apart may be missing. Equal entries are not always repeated.

What was measured:
Brugia pahangi = test: Macrofilarial reduction at 100 mg/kg dosage by subcutaneous administration for a period of 5 days against Brugia pahangi; assay type: functional
In short: (§1)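 Jirds doubly infected with A. viteae and B. pahangi were dosed subcutaneously once daily on five successive days. Each series included a flubendazole positive control at 2.0 mg/day for 5 days. Jirds were killed 56 days later and worms of each species counted. Worm percentage was compared with untreated negative controls, and ≥60% reduction was scored as active.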

Acanthocheilonema viteae = test: Macrofilarial reduction at 100 mg/kg dosage by subcutaneous administration for a period of 5 days against Acanthocheilonema viteae; assay type: functional; in short: as §1
Meriones unguiculatus [1] = test: Compound was tested for macrofilarial reduction at 100 mg/kg dosage by subcutaneous administration for a period of 5 days against Acanthocheilonema viteae (Acanthocheilonema viteae); Toxic; assay type: functional, organism-based; parameters: dose 100 mg/kg; in short: as §1
Meriones unguiculatus [2] = test: Compound was tested for macrofilarial reduction at 100 mg/kg dosage by subcutaneous administration for a period of 5 days against Brugia pahangi (Brugia pahangi); Toxic; assay type: functional, organism-based; parameters: dose 100 mg/kg; in short: as §1
Meriones unguiculatus [3] = test: Compound was tested for macrofilarial reduction at 75 mg/kg dosage by subcutaneous administration for a period of 5 days against Brugia pahangi (Brugia pahangi).; assay type: functional; in short: as §1
Meriones unguiculatus [4] = test: Compound was tested for macrofilarial reduction at 1.56 mg/kg dosage by subcutaneous administration for a period of 5 days against Brugia pahangi (Brugia pahangi).; assay type: functional; in short: as §1
Meriones unguiculatus [5] = test: Compound was tested for macrofilarial reduction at 75 mg/kg dosage by subcutaneous administration for a period of 5 days against Acanthocheilonema viteae (Acanthocheilonema viteae); assay type: functional; in short: as §1
Meriones unguiculatus [6] = test: Compound was tested for macrofilarial reduction at 50 mg/kg dosage by subcutaneous administration for a period of 5 days against Brugia pahangi (Brugia pahangi).; assay type: functional; in short: as §1
Meriones unguiculatus [7] = test: Compound was tested for macrofilarial reduction at 3.12 mg/kg dosage by subcutaneous administration for a period of 5 days against Brugia pahangi (Brugia pahangi).; assay type: functional; in short: as §1
Meriones unguiculatus [8] = test: Compound was tested for macrofilarial reduction at 25 mg/kg dosage by subcutaneous administration for a period of 5 days against Brugia pahangi (Brugia pahangi).; assay type: functional; in short: as §1
Meriones unguiculatus [9] = test: Compound was tested for macrofilarial reduction at 50 mg/kg dosage by subcutaneous administration for a period of 5 days against Acanthocheilonema viteae (Acanthocheilonema viteae); assay type: functional; in short: as §1
Meriones unguiculatus [10] = test: Compound was tested for macrofilarial reduction at 6.25 mg/kg dosage by subcutaneous administration for a period of 5 days against Acanthocheilonema viteae (Acanthocheilonema viteae); assay type: functional; in short: as §1
Meriones unguiculatus [11] = test: Compound was tested for macrofilarial reduction at 1.56 mg/kg dosage by subcutaneous administration for a period of 5 days against Acanthocheilonema viteae (Acanthocheilonema viteae); assay type: functional; in short: as §1
[12] = Compound was tested for macrofilarial reduction at 12.5 mg/kg dosage by subcutaneous administration for a period of 5 days against Acanthocheilonema viteae (Acanthocheilonema viteae); assay type: functional, Meriones unguiculatus; in short: as §1
Meriones unguiculatus [13] = test: Compound was tested for macrofilarial reduction at 3.12 mg/kg dosage by subcutaneous administration for a period of 5 days against Acanthocheilonema viteae (Acanthocheilonema viteae); assay type: functional; in short: as §1
Meriones unguiculatus [14] = test: Compound was tested for macrofilarial reduction at 12.5 mg/kg dosage by subcutaneous administration for a period of 5 days against Brugia pahangi (Brugia pahangi).; assay type: functional; in short: as §1
Meriones unguiculatus [15] = test: Compound was tested for macrofilarial reduction at 25 mg/kg dosage by subcutaneous administration for a period of 5 days against Acanthocheilonema viteae (Acanthocheilonema viteae); assay type: functional; in short: as §1
Meriones unguiculatus [16] = test: Compound was tested for macrofilarial reduction at 6.25 mg/kg dosage by subcutaneous administration for a period of 5 days against Brugia pahangi (Brugia pahangi).; assay type: functional; in short: as §1
Meriones unguiculatus [17] = test: Compound was tested for macrofilarial reduction at 100 mg/kg dosage by subcutaneous administration for a period of 5 days against Acanthocheilonema viteae (Acanthocheilonema viteae) * Toxicity noted at this dosage; assay type: functional; in short: as §1
Meriones unguiculatus [18] = test: Compound was tested for macrofilarial reduction at 100 mg/kg dosage by subcutaneous administration for a period of 5 days against Brugia pahangi (Brugia pahangi). * Toxicity noted at this dosage; assay type: functional; in short: as §1

SMILES	Reduction (Brugia pahangi) [%]	Reduction (Acanthocheilonema viteae) [%]	also measured
C(=NNC1=NCCN1)c1ccc2nc(-c3ccccc3)cn2c1	0	20	
N=C(NN=Cc1ccc2nc(C=NNC(=N)N3CCCC3)cn2c1)N1CCCC1	5	0	
CC(C)NC(=N)c1ccc(/C=C/c2cn3cc(C(=N)NC(C)C)ccc3n2)cc1			Reduction (Meriones unguiculatus [1]): Toxic; Reduction (Meriones unguiculatus [2]): Toxic
C(=NNC1=NCCCN1)c1ccc(-c2cn3cc(C=NNC4=NCCCN4)ccc3n2)cc1		100	Reduction (Meriones unguiculatus [3]): 0%; Reduction (Meriones unguiculatus [4]): 16%; Reduction (Brugia pahangi; 100 mg/kg): 9% and 0%; Reduction (Meriones unguiculatus [5]): 100%; Reduction (Meriones unguiculatus [6]): 0%; Reduction (Meriones unguiculatus [7]): 11%; Reduction (Meriones unguiculatus [8]): 0%; Reduction (Meriones unguiculatus [9]): 100%; Reduction (Meriones unguiculatus [10]; 6.25 mg/kg): 100% and 75%; Reduction (Meriones unguiculatus [11]): 73%; Reduction ([12]; 12.5 mg/kg): 100% and 64%; Reduction (Meriones unguiculatus [13]): 88%
C(=NNC1=NCCCN1)c1ccc(-c2cn3ccccc3n2)cc1	0	0	
Nc1ccc(C(=O)NN=Cc2ccc(-c3cn4cc(C=NNC(=O)c5ccc(N)cc5)ccc4n3)cc2)cc1	8	0	
Cc1ccc(S(=O)(=O)NN=Cc2ccc(-c3cn4cc(C=NNS(=O)(=O)c5ccc(C)cc5)ccc4n3)cc2)cc1	16	0	
C(=NNC1=NCCCN1)c1ccc(/C=C/c2cn3cc(C=NNC4=NCCCN4)ccc3n2)cc1	32	100	
C(=NNC1=NCCCN1)c1ccc2nc(-c3ccccc3)cn2c1	0	30	
C(=NNc1ccccn1)c1ccc(-c2cn3cc(C=NNc4ccccn4)ccc3n2)cc1	0	0	
C(=NNC1=NCCN1)c1ccc(/C=C/c2cn3cc(C=NNC4=NCCN4)ccc3n2)cc1	4	24	
C(=NNC1=NCCC1)c1ccc(-c2cn3cc(C=NNC4=NCCC4)ccc3n2)cc1	5	24	
N=C(c1ccc(-c2cn3cc(C(=N)N4CCCC4)ccc3n2)cc1)N1CCCC1			Reduction (Meriones unguiculatus [7]): 0%; Reduction (Meriones unguiculatus [13]): 39%
N=C(c1ccc(-c2cn3ccccc3n2)cc1)N1CCCCC1	15	0	
C(=NNC1=NCCN1)c1ccc(-c2cn3cc(C=NNC4=NCCN4)ccc3n2)cc1			Reduction (Brugia pahangi; 100 mg/kg): 18% and 11%; Reduction (Acanthocheilonema viteae; 100 mg/kg): 100% and 78%; Reduction (Meriones unguiculatus [6]): 0%; Reduction (Meriones unguiculatus [9]): 100%; Reduction (Meriones unguiculatus [14]): 0%; Reduction (Meriones unguiculatus [15]; 25 mg/kg): 82% and 73%; Reduction [12]: 82%
C(=Cc1ccc(-c2cn3ccccc3n2)cc1)C1=NCCN1	18	28	
C(=NNC1=NCCS1)c1ccc(-c2cn3cc(C=NNC4=NCCS4)ccc3n2)cc1	38	0	
C(=C\c1cn2cc(C3=NCCN3)ccc2n1)/c1ccc(C2=NCCN2)cc1			Reduction (Meriones unguiculatus [1]): Toxic; Reduction (Meriones unguiculatus [2]): Toxic
N=C(c1ccc2nc(-c3ccccc3)cn2c1)N1CCOCC1	12	0	
C(=Cc1ccc(-c2cn3cc(C=CC4=NCCS4)ccc3n2)cc1)C1=NCCS1	0	0	
c1ccn2cc(-c3ccc(C4=NCCCN4)cc3)nc2c1	0	0	

SMILES	Reduction (Brugia pahangi) [%]	Reduction (Acanthocheilonema viteae) [%]	also measured
N=C(NN=C/C=C/c1ccc(-c2cn3cc(/C=C/C=NNC(=N)N4CCCC4)ccc3n2)cc1)N1CCCC1			Reduction (Meriones unguiculatus [14]): 38%; Reduction [12]: 50%
N=C(c1ccc(/C=C/c2cn3cc(C(=N)N4CCCC4)ccc3n2)cc1)N1CCCC1			Reduction (Meriones unguiculatus [1]): Toxic; Reduction (Meriones unguiculatus [2]): Toxic
C(=NNC1=NCCN1)c1ccc(-c2cn3ccccc3n2)cc1	0	60	
CN1CCN(C(=N)/C=C/c2ccc(-c3cn4cc(/C=C/C(=N)N5CCN(C)CC5)ccc4n3)cc2)CC1			Reduction (Meriones unguiculatus [14]): 0%; Reduction [12]: 57%
CC(C)NC(=N)NN=Cc1ccc(-c2cn3cc(C=NNC(=N)NC(C)C)ccc3n2)cc1	32	100	
N=C(c1ccc2nc(-c3ccccc3)cn2c1)N1CCCC1			Reduction (Brugia pahangi; 100 mg/kg): 25% and 0%; Reduction (Acanthocheilonema viteae; 100 mg/kg): 60% and 27%
C(=NNC1=NCCN1)c1ccc2nc(C=NNC3=NCCN3)cn2c1	5	5	
C(=NNC1=NCCCN1)c1ccc2nc(C=NNC3=NCCCN3)cn2c1	5	0	
c1ccc(-c2cn3cc(C4=NCCN4)ccc3n2)cc1	42	0	
N=C(/C=C/c1ccc(-c2cn3cc(/C=C/C(=N)N4CCCC4)ccc3n2)cc1)N1CCCC1			Reduction (Meriones unguiculatus [16]): 0%; Reduction (Meriones unguiculatus [10]): 72%
N=C(NN=Cc1ccc(-c2cn3cc(C=NNC(=N)N4CCCC4)ccc3n2)cc1)N1CCCC1	0	60	Reduction (Meriones unguiculatus [17]): 73%; Reduction (Meriones unguiculatus [18]): 0%
C(/C=C/c1ccc(-c2cn3cc(/C=C/C=NNC4=NCCN4)ccc3n2)cc1)=NNC1=NCCN1	18	71	
C(/C=C/c1ccc(-c2cn3cc(/C=C/C=NNC4=NCCCN4)ccc3n2)cc1)=NNC1=NCCCN1			Reduction (Acanthocheilonema viteae; 100 mg/kg): 100% and 64%; Reduction (Meriones unguiculatus [6]): 38%; Reduction (Meriones unguiculatus [8]): 13%; Reduction (Meriones unguiculatus [9]): 100%; Reduction (Meriones unguiculatus [14]): 38%; Reduction (Meriones unguiculatus [15]): 73%; Reduction [12]: 50%
N=C(/C=C/c1ccc(-c2cn3cc(/C=C/C(=N)N4CCOCC4)ccc3n2)cc1)N1CCOCC1			Reduction (Meriones unguiculatus [14]): 0%; Reduction [12]: 50%
N=C(NN=Cc1ccc(-c2cn3ccccc3n2)cc1)N1CCCC1	0	47	
C(=Cc1ccc(-c2cn3ccccc3n2)cc1)C1=NCCS1	0	0	
N=C(c1ccc(-c2cn3ccccc3n2)cc1)N1CCCC1	36	0	
c1cc(-c2cn3cc(C4=NCCN4)ccc3n2)ccc1C1=NCCN1	35	0	
N=C(NN=Cc1ccc(-c2cn3ccccc3n2)cc1)N1CCOCC1	12	0	
N=C(c1ccc(-c2cn3ccccc3n2)cc1)N1CCOCC1	29	0	
c1ccn2cc(-c3ccc(C4=NCCN4)cc3)nc2c1	8	20	
